Activity calls are given as the source filed them. The calls are words filed in the database; no cut-off is given here.
Tests used:
DU-145 [1] = test: Growth inhibition of human DU145 cells after 2 days by MTT assay; format: functional
How it was run: (§1)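 DU145 or HT29 cells in RPMI 1640 with 10% heat-inactivated FBS, 37 °C, 5% CO2. Seeded at 3 × 10^3 cells/well, exposed to a range of compound concentrations in duplicate for two days. Read-out was MTT-type tetrazolium dye for up to 4 h, overnight solubilization of formazan, then OD at 570 nm. GI50 was derived.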

HeLa [2] = test: Induction of monoastral spindle formation in human HeLa cells assessed as interphase cells with cortical MT bundles at 25 uM after 8 hrs by immunofluorescence assay; format: functional, cell-based
HT-29 = test: Growth inhibition of human HT-29 cells after 2 days by MTT assay; format: functional; how it was run: as §1
[3] = biological target: T1, Kinesin-like protein KIF11 (Homo sapiens, UniProt P52732); test: (§2) Inhibition of Eg5 ATPase activity by pyruvate kinase/lactate dehydrogenase-linked assay
T1 sequence (P52732 whole entry): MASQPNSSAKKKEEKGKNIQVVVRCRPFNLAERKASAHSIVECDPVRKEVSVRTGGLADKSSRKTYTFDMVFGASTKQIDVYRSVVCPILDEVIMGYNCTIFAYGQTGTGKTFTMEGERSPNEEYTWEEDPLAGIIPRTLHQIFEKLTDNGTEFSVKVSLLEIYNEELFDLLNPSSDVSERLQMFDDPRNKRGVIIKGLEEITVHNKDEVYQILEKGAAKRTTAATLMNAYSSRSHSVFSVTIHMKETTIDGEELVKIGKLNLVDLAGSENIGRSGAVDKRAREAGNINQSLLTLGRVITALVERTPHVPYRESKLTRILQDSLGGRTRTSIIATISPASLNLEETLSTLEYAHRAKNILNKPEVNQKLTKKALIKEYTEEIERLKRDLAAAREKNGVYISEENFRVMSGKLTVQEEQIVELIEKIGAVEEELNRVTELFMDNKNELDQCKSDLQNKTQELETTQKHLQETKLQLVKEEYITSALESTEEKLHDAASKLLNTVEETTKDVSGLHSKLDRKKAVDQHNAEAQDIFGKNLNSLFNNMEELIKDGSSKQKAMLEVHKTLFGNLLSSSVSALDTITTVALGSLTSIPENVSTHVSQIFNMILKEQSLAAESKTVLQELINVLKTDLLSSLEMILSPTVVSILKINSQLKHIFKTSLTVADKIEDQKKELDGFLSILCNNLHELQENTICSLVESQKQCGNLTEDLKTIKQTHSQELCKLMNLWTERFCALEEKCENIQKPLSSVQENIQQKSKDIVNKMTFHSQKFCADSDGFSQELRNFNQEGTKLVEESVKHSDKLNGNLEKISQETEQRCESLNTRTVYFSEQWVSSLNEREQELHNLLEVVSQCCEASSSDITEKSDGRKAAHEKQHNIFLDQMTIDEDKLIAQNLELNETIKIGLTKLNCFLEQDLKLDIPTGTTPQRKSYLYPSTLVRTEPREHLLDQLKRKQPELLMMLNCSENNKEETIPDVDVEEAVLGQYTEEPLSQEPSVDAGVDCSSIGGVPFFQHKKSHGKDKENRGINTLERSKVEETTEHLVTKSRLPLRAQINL
How it was run: (§3)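 Basal steady-state ATPase of 200 nM Eg5 2–368, measured by pyruvate kinase/lactate dehydrogenase coupling in ACES buffer pH 6.9 with Mg acetate, EGTA, EDTA and β-mercaptoethanol, at 25 °C with up to 2.0% DMSO. STLC was the positive control. Each concentration was run in triplicate and reported as mean ± SD to give IC50.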

[4] = biological target: T2, Kinesin heavy chain isoform 5C (Homo sapiens, UniProt O60282); test: Inhibition of human Kif5C ATPase activity by pyruvate kinase/lactate dehydrogenase-linked assay
T2 sequence (O60282 whole entry): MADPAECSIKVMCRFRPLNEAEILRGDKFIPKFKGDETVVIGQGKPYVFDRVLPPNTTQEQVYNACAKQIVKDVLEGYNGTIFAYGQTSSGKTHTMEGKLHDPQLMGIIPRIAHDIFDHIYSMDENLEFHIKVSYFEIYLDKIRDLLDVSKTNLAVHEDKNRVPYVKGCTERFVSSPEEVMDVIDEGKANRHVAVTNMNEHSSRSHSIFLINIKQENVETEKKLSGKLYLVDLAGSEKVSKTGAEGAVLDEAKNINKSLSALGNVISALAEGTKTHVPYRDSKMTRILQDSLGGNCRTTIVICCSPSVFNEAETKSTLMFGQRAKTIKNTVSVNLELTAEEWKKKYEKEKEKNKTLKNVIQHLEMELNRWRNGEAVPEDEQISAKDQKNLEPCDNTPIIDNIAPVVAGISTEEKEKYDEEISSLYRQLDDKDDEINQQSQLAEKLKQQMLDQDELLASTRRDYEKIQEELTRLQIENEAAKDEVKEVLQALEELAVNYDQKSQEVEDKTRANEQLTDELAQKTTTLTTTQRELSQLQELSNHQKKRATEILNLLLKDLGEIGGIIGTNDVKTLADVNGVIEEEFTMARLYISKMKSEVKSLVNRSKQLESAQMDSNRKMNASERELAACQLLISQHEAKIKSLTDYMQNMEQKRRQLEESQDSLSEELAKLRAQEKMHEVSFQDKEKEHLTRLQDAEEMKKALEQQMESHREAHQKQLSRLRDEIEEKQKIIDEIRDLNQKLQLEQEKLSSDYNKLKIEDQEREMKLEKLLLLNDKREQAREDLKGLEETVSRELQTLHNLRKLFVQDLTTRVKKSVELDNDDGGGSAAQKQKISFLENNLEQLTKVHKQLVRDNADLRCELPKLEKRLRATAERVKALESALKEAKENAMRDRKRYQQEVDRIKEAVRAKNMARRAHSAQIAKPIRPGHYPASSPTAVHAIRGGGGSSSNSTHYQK
How it was run: (§4)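 HsKif5A or HsKif5C ATPase measured with the same pyruvate kinase/lactate dehydrogenase-linked format, at 25 °C in ACES buffer pH 6.9 with up to 2.0% DMSO. Concentrations were run in triplicate.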

HeLa [5] = test: Induction of monoastral spindle formation in human HeLa cells at 25 uM after 8 hrs by immunofluorescence assay; format: functional, cell-based
How it was run: (§5)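 HeLa cells grown in D-MEM with 10% fetal calf serum on poly-D-lysine-coated coverslips and allowed to adhere at least 36 h. Compounds were diluted in medium from 25 mM DMSO stocks and applied for 8 h. Cells were fixed in 2% paraformaldehyde, permeabilized with 0.2% Triton X-100, and stained for β-tubulin and centromeres, with DAPI for DNA. Mitotic cells with monoastral versus bipolar spindles were counted by epifluorescence microscopy.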

[6] = biological target: T3, Kinesin-like protein KIF11 (Homo sapiens) (UniProt P52732); test: as §2; parameters: concentration or dose not given beside the values; how it was run: as §3
T3 sequence (whole entry): T1 sequence (P52732 whole entry)

[7] = biological target: T4, Kinesin heavy chain isoform 5A (Homo sapiens, UniProt Q12840); test: Inhibition of human Kif5A ATPase activity by pyruvate kinase/lactate dehydrogenase-linked assay; how it was run: as §4
T4 sequence (Q12840 whole entry): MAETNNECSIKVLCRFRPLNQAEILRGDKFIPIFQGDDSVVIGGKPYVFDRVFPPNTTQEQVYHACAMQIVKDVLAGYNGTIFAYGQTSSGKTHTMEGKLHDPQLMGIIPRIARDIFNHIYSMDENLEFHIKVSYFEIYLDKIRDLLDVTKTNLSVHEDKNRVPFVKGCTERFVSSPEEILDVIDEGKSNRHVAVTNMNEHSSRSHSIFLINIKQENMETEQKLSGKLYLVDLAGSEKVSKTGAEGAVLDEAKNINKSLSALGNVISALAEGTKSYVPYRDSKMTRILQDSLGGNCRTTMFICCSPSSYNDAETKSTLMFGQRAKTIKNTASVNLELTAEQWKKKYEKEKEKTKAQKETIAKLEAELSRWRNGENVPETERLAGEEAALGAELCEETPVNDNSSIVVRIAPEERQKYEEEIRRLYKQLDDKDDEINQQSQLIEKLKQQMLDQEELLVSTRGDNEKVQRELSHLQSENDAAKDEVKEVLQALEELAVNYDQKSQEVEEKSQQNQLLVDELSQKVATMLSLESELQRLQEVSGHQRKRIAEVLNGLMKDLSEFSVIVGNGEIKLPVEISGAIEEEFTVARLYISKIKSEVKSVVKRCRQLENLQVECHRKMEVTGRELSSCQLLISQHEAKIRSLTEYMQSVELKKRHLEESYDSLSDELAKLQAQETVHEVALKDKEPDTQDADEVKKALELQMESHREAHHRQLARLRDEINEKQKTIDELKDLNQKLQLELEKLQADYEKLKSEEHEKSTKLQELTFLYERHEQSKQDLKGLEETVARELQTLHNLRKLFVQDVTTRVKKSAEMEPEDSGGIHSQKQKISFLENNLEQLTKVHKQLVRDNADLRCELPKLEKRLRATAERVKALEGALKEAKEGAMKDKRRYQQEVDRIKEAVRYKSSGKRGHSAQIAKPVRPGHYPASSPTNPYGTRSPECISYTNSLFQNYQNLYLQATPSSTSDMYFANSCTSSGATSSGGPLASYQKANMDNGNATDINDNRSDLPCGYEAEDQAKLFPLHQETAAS

HeLa [8] = test: Induction of monoastral spindle formation in human HeLa cells assessed as cells with misaligned chromosomes at 25 uM after 8 hrs by immunofluorescence assay; format: functional, cell-based
HeLa [9] = test: Induction of monoastral spindle formation in human HeLa cells at 50 uM after 8 hrs by immunofluorescence assay; format: functional; how it was run: as §5
DU-145 [10] = test: Selectivity ratio of GI50 for human DU145 cells to GI50 for human HT29 cells; format: functional

SMILES	GI50 (DU-145 [1]; DU-145, 48 h) [µM]	Activity (HeLa [2])	GI50 (HT-29; HT-29, 48 h) [µM]	IC50 [3]	IC50 [4]	GI50 (DU-145 [1])	Activity (HeLa [5])	GI50 (HT-29)	IC50 ([3]; read-out: IC50) [µM]	inhibition ([6]; concentration not given here) [%]	IC50 [7]	Activity (HeLa [8])	inhibition [6]	IC50 ([4]; read-out: IC50) [µM]	IC50 ([7]; read-out: IC50) [µM]	Activity (HeLa [9]) [%]	RatioGI50 (DU-145 [10])
O=C(O)CSc1cc(NS(=O)(=O)c2ccc(C(=O)O)cc2)c2ccccc2c1O	21	Active	4.4	Not Active	–	–	–	–	–	–	–	–	–	–	–	–	–
Cc1ccc2c(c1)-c1cc(C)nn1C(c1ccccc1F)N2 (stereo unspecified)	–	–	–	–	Not Active	inactive	inactive	inactive	6.3	60	Not Active	–	–	–	–	–	–
COC(=O)c1c(C)oc2c1cc(NS(=O)(=O)c1ccc(C(=O)O)cc1)c1ccccc12	–	–	–	–	Not Active	inactive	inactive	inactive	79.1	80	Not Active	–	–	–	–	–	–
COC(=O)c1c(NC(=O)c2ccccc2Br)sc(C)c1C	> 100	–	33.7	–	–	–	–	–	–	–	–	Active	inactive	–	–	–	–
Cc1ccc(-n2c(=O)[nH]c3c(C(N)=O)nc(-c4ccc(F)cc4F)nc32)cc1C	8.7	–	9.3	–	–	–	inactive	–	41.5	60	–	–	–	50	50	–	–
Cc1cc(F)ccc1S(=O)(=O)N(C(=O)C1CCCCC1)c1ccc2oc(=O)sc2c1	41.2	–	19.4	Not Active	–	–	inactive	–	–	–	–	–	–	–	–	–	–
COc1ccc(N2C(=O)C(CC(=O)Nc3ccccc3)N(CCc3cccs3)C2=S)cc1 (stereo unspecified)	34.3	–	17.7	–	Not Active	–	–	–	1	60	Not Active	–	–	–	–	50	2
COc1ccc(NC(=O)CC2C(=O)N(c3ccccc3)C(=S)N2CCc2sccc2C)cc1 (stereo unspecified)	42.3	–	19.6	–	Not Active	–	–	–	2.4	60	Not Active	–	–	–	–	–	2
Cc1ccsc1CCN1C(=S)N(c2ccc(F)cc2)C(=O)C1CC(=O)Nc1ccc(F)cc1 (stereo unspecified)	31	–	16.7	–	Not Active	–	Active	–	0.6	80	Not Active	–	–	–	–	–	2

Source: ChEMBL document CHEMBL2029262, “Receptor-ligand interaction-based virtual screening for novel Eg5/kinesin spindle protein inhibitors” (J Med Chem, 2012)
